Results: ChEMBL document CHEMBL1126571, “Isocyanines and pseudoisocyanines as a novel class of potent noradrenaline transport inhibitors: synthesis, detection, and biological activity” (J Med Chem, 1993)
pIC50: −log10 of the molar value.

Tests used:
[1] = Partition coefficient (logP); assay type: physicochemical; details: octanol/water
How it was run: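 Shake-flask octanol/water partition: compound diluted from ethanolic stock to 20 μmol/L in octanol-saturated sodium phosphate buffer (10 mmol/L, pH 7.4). Absorbance read before and after shaking 2 h at 21 °C with buffer-saturated 1-octanol (buffer:octanol volume ratio f), phases split by centrifugation. P = (Ao − Ax)/Ax × f. Read at 520 nm (pseudoisocyanines) or 565 nm (isocyanines); SEM, n = 4.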

[2] = system: CAKI-1; test: Tested for the inhibition of extraneuronal [3H]norepinephrine uptake in Caki-1 cells; assay type: functional, cell-based; details: Homo sapiens, CAKI-1, 15 min
How it was run: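 Human renal carcinoma Caki-1 monolayers expressing extraneuronal noradrenaline transport. Preincubated 20 min at 37 °C in HEPES buffer pH 7.4 with U-0521 and pargyline (10 μmol/L each) and ascorbate 1 mmol/L, then incubated 15 min at 37 °C with 100 nmol/L [3H]noradrenaline. Inhibitor present throughout. Cells rinsed ice-cold, read by scintillation. Specific uptake is the fraction sensitive to 100 μmol/L O-methylisoprenaline. IC50 from Hill fit, geometric mean with 95% confidence limits.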

[3] = system: PC-12; test: Tested for the inhibition of neuronal type of noradrenaline uptake in clonal PC12 cells; assay type: functional, cell-based; details: Rattus norvegicus

Compound | logP [1] | pIC50 [2] | pIC50 [3]
CN1C=C/C(=C/c2ccc3ccccc3[n+]2C)c2ccccc21 | 0.81 | 7.00 | 
C[n+]1c(Cc2ccc3ccccc3[n+]2C)ccc2ccccc21 | 0.34 | 7.03 | 
CCN1/C(=C\c2cc[n+](CC)c3ccccc23)C=Cc2ccccc21 | 0.86 | 7.54 | 
CC(C)[n+]1ccc(/C=C2/C=Cc3ccccc3N2C)c2ccccc21 | 0.92 | 7.29 | 

Stronger by pIC50 [2], values ahead:

logP [1] | pIC50 [2] | pIC50 [3] | Compound
1.16 | 7.85 |  | CC(C)N1/C(=C\c2cc[n+](C(C)C)c3ccccc23)C=Cc2ccccc21 [DISPROCYNIUM24]
0.84 | 7.89 |  | CC[n+]1c(Cc2ccc3ccccc3[n+]2C(C)C)ccc2ccccc21
0.65 | 7.92 | 5.52 | CC[n+]1c(Cc2ccc3ccccc3[n+]2CC)ccc2ccccc21
